Laboratory results: ChEMBL document CHEMBL1131577, “Auxiliary agents for the peroral administration of peptide and protein drugs: synthesis and evaluation of novel pepstatin analogues” (J Med Chem, 1998)

Target: Pepsin A (Homo sapiens, UniProt P0DJD9)
Assay: Inhibitory activity against pepsin as oxidation of o-phenylenediamine by Horse radish peroxidase (Pepsin sensitive)
In short: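 Pepsin (1 mg, 40 units, per mL of 0.05 N HCl, freshly prepared) mixed with test compound serially diluted 1:2 in DMSO, then 37.5 µg horseradish peroxidase in 0.05 N HCl added; incubated 2 h at 37 °C, then diluted 1:2 in 0.05 N HCl. Residual peroxidase oxidation of o-phenylenediamine (phosphate buffer pH 6.5, H2O2) ran 10 min at room temperature, read at 492 nm. Pepstatin dilutions served as reference.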

Chain of Pepsin A (P0DJD9 whole entry): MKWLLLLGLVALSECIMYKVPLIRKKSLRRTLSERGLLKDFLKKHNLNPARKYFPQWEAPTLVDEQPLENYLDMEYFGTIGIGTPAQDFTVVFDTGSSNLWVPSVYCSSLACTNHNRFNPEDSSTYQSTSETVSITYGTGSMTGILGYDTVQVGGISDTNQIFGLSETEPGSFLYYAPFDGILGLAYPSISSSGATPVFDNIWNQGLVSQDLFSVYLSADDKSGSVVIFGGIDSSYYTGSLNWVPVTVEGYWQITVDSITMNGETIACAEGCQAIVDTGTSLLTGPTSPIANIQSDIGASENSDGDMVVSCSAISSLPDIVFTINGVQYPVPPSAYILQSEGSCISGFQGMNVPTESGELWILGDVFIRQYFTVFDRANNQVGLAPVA

| IC50 | Structure (SMILES) |
| --- | --- |
| 33000 nM | CCCCC(O)[C@@H](NC(=O)[C@@H](NC(=O)[C@@H](NC(=O)OC(C)(C)C)C(C)C)C(C)C)[C@@H](C)CC (stereo not given in full) |
| 1070 nM | CCCCCCCCC(O)[C@H](CCC)NC(=O)[C@@H](NC(=O)[C@@H](NC(=O)OC(C)(C)C)C(C)C)C(C)C (stereo not given in full) |
| 700 nM | CCCCCCC(O)[C@H](CCC)NC(=O)[C@@H](NC(=O)[C@@H](NC(=O)OC(C)(C)C)C(C)C)C(C)C (stereo not given in full) |
| 27000 nM | CCCCCCC(O)[C@@H](NC(=O)[C@@H](NC(=O)[C@@H](NC(=O)OC(C)(C)C)C(C)C)C(C)C)[C@@H](C)CC (stereo not given in full) |
| 830 nM | CCCCCCC(O)[C@H](CC(C)C)NC(=O)[C@@H](NC(=O)[C@@H](NC(=O)OC(C)(C)C)C(C)C)C(C)C (stereo not given in full) |
| 1240 nM | CCCCC(O)[C@H](CC(C)C)NC(=O)[C@@H](NC(=O)[C@@H](NC(=O)OC(C)(C)C)C(C)C)C(C)C (stereo not given in full) |
| 59 nM | CC(C)CC(=O)N[C@H](C(=O)N[C@H](C(=O)N[C@@H](CC(C)C)[C@@H](O)CC(=O)N[C@@H](C)C(=O)N[C@@H](CC(C)C)[C@@H](O)CC(=O)O)C(C)C)C(C)C [PEPSTATIN] |
| 790 nM | CCCCCCCCC(O)[C@H](CC(C)C)NC(=O)[C@@H](NC(=O)[C@@H](NC(=O)OC(C)(C)C)C(C)C)C(C)C (stereo not given in full) |
| 15000 nM | CCCCCCCCC(O)[C@@H](NC(=O)[C@@H](NC(=O)[C@@H](NC(=O)OC(C)(C)C)C(C)C)C(C)C)[C@@H](C)CC (stereo not given in full) |
| 910 nM | CCCCC(O)[C@H](CCC)NC(=O)[C@@H](NC(=O)[C@@H](NC(=O)OC(C)(C)C)C(C)C)C(C)C (stereo not given in full) |
